In brackets after ≈: the same amount, converted by molar mass.
Legend:
[1] = system: Citrobacter freundii; experiment: Antimicrobial activity against aac(6')-Ib-cr-positive Citrobacter freundii TJ15 harboring GyrA T83I, ParC S80I mutant, wild-type GyrB, qnrB genes by agar dilution method; format: functional
How it was run: (§1)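 MICs were determined by the CLSI agar dilution method (M7-A7) and interpreted against CLSI M100-S17 breakpoints.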

[2] = system: Citrobacter freundii; experiment: Antimicrobial activity against aac(6')-Ib-cr-negative Citrobacter freundii JN64T harboring qnrA gene by agar dilution method; format: functional; how it was run: as §1
[3] = system: Enterobacter cloacae; experiment: Antimicrobial activity against aac(6')-Ib-cr-negative Enterobacter cloacae FJ67 harboring […] and qnrS genes by agar dilution method; format: functional
[4] = system: Citrobacter freundii; experiment: Antimicrobial activity against aac(6')-Ib-cr-positive Citrobacter freundii TJ15T harboring wild-type GyrA, ParC, GyrB genes by agar dilution method; format: functional; how it was run: as §1
[5] = system: Citrobacter freundii; experiment: Antimicrobial activity against aac(6')-Ib-cr-positive Citrobacter freundii JS33T harboring qnrA gene by agar dilution method; format: functional; how it was run: as §1
[6] = system: Klebsiella pneumoniae; experiment: Antimicrobial activity against aac(6')-Ib-cr-positive Klebsiella pneumoniae WH99 harboring wild-type GyrA, ParC, GyrB and qnrB genes by agar dilution method; format: functional
How it was run: (§2)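 MICs were determined on clinical isolates by CLSI agar dilution (M7-A7) and interpreted against CLSI M100-S17 breakpoints.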

[7] = system: Citrobacter freundii; experiment: Antimicrobial activity against aac(6')-Ib-cr-positive Citrobacter freundii PU55T harboring wild-type GyrA, ParC, GyrB and qnrA genes by agar dilution method
[8] = system: Enterobacter cloacae; experiment: Antimicrobial activity against aac(6')-Ib-cr-positive Enterobacter cloacae FJ63T harboring qnrS gene by agar dilution method; format: functional
[9] = system: Citrobacter freundii; experiment: Antimicrobial activity against aac(6')-Ib-cr-negative Citrobacter freundii JN64 harboring GyrA T83I, wild-type ParC, GyrB and qnrA genes by agar dilution method; format: functional; how it was run: as §1
[10] = system: Klebsiella pneumoniae; experiment: Antimicrobial activity against aac(6')-Ib-cr-positive Klebsiella pneumoniae JN132 harboring GyrA S83I, ParC S80I mutant, wild-type GyrB and qnrB genes by agar dilution method; format: functional; how it was run: as §2
[11] = system: Klebsiella pneumoniae; experiment: Antimicrobial activity against aac(6')-Ib-cr-positive Klebsiella pneumoniae GZ40T harboring qnrB gene by agar dilution method
[12] = system: Enterobacter cloacae; experiment: Antimicrobial activity against aac(6')-Ib-cr-negative Enterobacter cloacae WH42 harboring wild-type GyrA, ParC, GyrB and qnrA genes by agar dilution method; format: functional
[13] = system: Klebsiella pneumoniae; experiment: Antimicrobial activity against aac(6')-Ib-cr-positive Klebsiella pneumoniae SY26 harboring GyrA S83I, ParC S80I mutant, wild-type GyrB and qnrB genes by agar dilution method; format: functional; how it was run: as §2
[14] = system: Klebsiella pneumoniae; experiment: Antimicrobial activity against aac(6')-Ib-cr-positive Klebsiella pneumoniae JN132T harboring qnrB gene by agar dilution method; format: functional
How it was run: (§3)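 Transconjugants were made by conjugating a qnr/aac(6')-Ib-cr donor with azide-resistant E. coli J53. Selection used Trypticase soy agar with sodium azide 150 µg/ml and sulfamethoxazole 180 µg/ml. […] MICs were read by CLSI agar dilution (M7-A7) and interpreted per M100-S17.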

[15] = system: Enterobacter cloacae; experiment: Antimicrobial activity against aac(6')-Ib-cr-negative Enterobacter cloacae FJ61 harboring GyrA S83I, GyrA D87A, ParC S80I mutant, wild-type GyrB and qnrS genes by agar dilution method; format: functional
[16] = system: Klebsiella pneumoniae; experiment: Antimicrobial activity against aac(6')-Ib-cr-negative Klebsiella pneumoniae SY22 harboring GyrA S83I, ParC S80I mutant, wild-type GyrB and qnrS genes by agar dilution method; format: functional; how it was run: as §1
[17] = system: Enterobacter cloacae; experiment: Antimicrobial activity against aac(6')-Ib-cr-negative Enterobacter cloacae FJ67T harboring qnrS gene by agar dilution method; format: functional
[18] = system: Escherichia coli; experiment: Antimicrobial activity against aac(6')-Ib-cr-positive Escherichia coli FJ3T harboring wild-type GyrA, ParC, GyrB and qnrB genes by agar dilution method
[19] = system: Escherichia coli; experiment: Antimicrobial activity against aac(6')-Ib-cr-negative Escherichia coli PU12T harboring wild-type GyrA, GyrB, ParC and qnrS genes by agar dilution method; format: functional; how it was run: as §1
[20] = system: Enterobacter cloacae; experiment: Antimicrobial activity against aac(6')-Ib-cr-negative Enterobacter cloacae GZ47 harboring qnrB and qnrS genes by agar dilution method; format: functional
[21] = system: Citrobacter freundii; experiment: Antimicrobial activity against aac(6')-Ib-cr-positive Citrobacter freundii PU55 harboring GyrA T83I, ParC S80I mutant, wild-type GyrB, qnrA genes by agar dilution method; format: functional; how it was run: as §1
[22] = system: Klebsiella pneumoniae; experiment: Antimicrobial activity against aac(6')-Ib-cr-positive Klebsiella pneumoniae JN41T harboring qnrB gene by agar dilution method; format: functional; how it was run: as §3
[23] = system: Klebsiella pneumoniae; experiment: Antimicrobial activity against aac(6')-Ib-cr-positive Klebsiella pneumoniae JN41 harboring GyrA S83I, ParC S80I mutant, wild-type GyrB and qnrB genes by agar dilution method; format: functional; how it was run: as §2
[24] = system: Enterobacter cloacae; experiment: Antimicrobial activity against aac(6')-Ib-cr-negative Enterobacter cloacae GZ47T harboring qnrB gene by agar dilution method; format: functional
[25] = system: Klebsiella pneumoniae; experiment: Antimicrobial activity against aac(6')-Ib-cr-positive Klebsiella pneumoniae WH99T harboring qnrB gene by agar dilution method; format: functional; how it was run: as §3
[26] = system: Klebsiella pneumoniae; experiment: Antimicrobial activity against aac(6')-Ib-cr-positive Klebsiella pneumoniae GZ40 harboring GyrA S83I, ParC S80I mutant, wild-type GyrB and qnrB genes by agar dilution method; format: functional; how it was run: as §1
[27] = system: Escherichia coli; experiment: Antimicrobial activity against aac(6')-Ib-cr-negative Escherichia coli PU12 harboring GyrA S83L mutant, wild-type GyrB, ParC and qnrS genes by agar dilution method; format: functional; how it was run: as §1
[28] = system: Citrobacter freundii; experiment: Antimicrobial activity against aac(6')-Ib-cr-positive Citrobacter freundii JN1 harboring GyrA T83I, ParC S80I mutant, wild-type GyrB and qnrA genes by agar dilution method; format: functional; how it was run: as §1
[29] = system: Klebsiella pneumoniae; experiment: Antimicrobial activity against aac(6')-Ib-cr-positive Klebsiella pneumoniae SY26T harboring wild-type GyrA, ParC, GyrB and qnrB genes by agar dilution method; format: functional
How it was run: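 Transconjugants were made by conjugating a qnr/aac(6')-Ib-cr donor with azide-resistant E. coli J53. MICs were read by CLSI agar dilution (M7-A7) and interpreted per M100-S17.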

[30] = system: Enterobacter cloacae; experiment: Antimicrobial activity against aac(6')-Ib-cr-negative Enterobacter cloacae WH42T harboring qnrA gene by agar dilution method; format: functional
[31] = system: Enterobacter cloacae; experiment: Antimicrobial activity against aac(6')-Ib-cr-negative Enterobacter cloacae FJ61T harboring qnrS gene by agar dilution method; format: functional
[32] = system: Enterobacter cloacae; experiment: Antimicrobial activity against aac(6')-Ib-cr-negative Enterobacter cloacae SH39T harboring qnrA gene by agar dilution method; format: functional
[33] = system: Enterobacter cloacae; experiment: Antimicrobial activity against aac(6')-Ib-cr-negative Enterobacter cloacae GZ51 harboring qnrA gene by agar dilution method; format: functional
[34] = system: Escherichia coli; experiment: Antimicrobial activity against aac(6')-Ib-cr-positive Escherichia coli FJ3 harboring GyrA S83L, ParC S80R mutant, wild-type GyrB and qnrB genes by agar dilution method; format: functional; how it was run: as §1
[35] = system: Escherichia coli; experiment: Antimicrobial activity against Escherichia coli J53 harboring wild-type GyrA, ParC, GyrB genes by agar dilution method
[36] = system: Enterobacter cloacae; experiment: Antimicrobial activity against aac(6')-Ib-cr-negative Enterobacter cloacae SH39 harboring GyrA S83I, ParC S80I mutant, wild-type GyrB and qnrA genes by agar dilution method; format: functional
[37] = system: Citrobacter freundii; experiment: Antimicrobial activity against aac(6')-Ib-cr-positive Citrobacter freundii JN1T by agar dilution method; format: functional; how it was run: as §1
[38] = system: Enterobacter cloacae; experiment: Antimicrobial activity against aac(6')-Ib-cr-positive Enterobacter cloacae FJ63 harboring GyrA S83I, GyrA D87A, ParC S80I mutant, wild-type GyrB and qnrS genes by agar dilution method; format: functional
[39] = system: Enterobacter cloacae; experiment: Antimicrobial activity against aac(6')-Ib-cr-negative Enterobacter cloacae GZ51T harboring qnrA gene by agar dilution method; format: functional
[40] = system: Citrobacter freundii; experiment: Antimicrobial activity against aac(6')-Ib-cr-positive Citrobacter freundii JS33 harboring GyrA T83I mutant, wild-type ParC, GyrB, qnrA and qnrB genes by agar dilution method; format: functional; how it was run: as §1
[41] = system: Klebsiella pneumoniae; experiment: Antimicrobial activity against aac(6')-Ib-cr-negative Klebsiella pneumoniae SY22T harboring qnrS gene by agar dilution method; format: functional; how it was run: as §1

Structure (SMILES): CO[C@@]1(NC(=O)Cc2cccs2)C(=O)N2C(C(=O)O)=C(COC(N)=O)CS[C@@H]21 [CEFOXITIN]
- MIC [1]: 256 µg/mL (≈ 599 µM)
- MIC [2]: 8 µg/mL (≈ 18.7 µM)
- MIC [3]: > 256 µg/mL
- MIC [4]: 64 µg/mL (≈ 150 µM)
- MIC [5]: 2 µg/mL (≈ 4.68 µM)
- MIC [6]: 256 µg/mL (≈ 599 µM)
- MIC [7]: 2 µg/mL (≈ 4.68 µM)
- MIC [8]: 4 µg/mL (≈ 9.36 µM)
- MIC [9]: > 256 µg/mL
- MIC [10]: 64 µg/mL (≈ 150 µM)
- MIC [11]: 2 µg/mL (≈ 4.68 µM)
- MIC [12]: > 256 µg/mL
- MIC [13]: 256 µg/mL (≈ 599 µM)
- MIC [14]: 64 µg/mL (≈ 150 µM)
- MIC [15]: 256 µg/mL (≈ 599 µM)
- MIC [16]: 8 µg/mL (≈ 18.7 µM)
- MIC [17]: 4 µg/mL (≈ 9.36 µM)
- MIC [18]: 2 µg/mL (≈ 4.68 µM)
- MIC [19]: 4 µg/mL (≈ 9.36 µM)
- MIC [20]: 256 µg/mL (≈ 599 µM)
- MIC [21]: > 256 µg/mL
- MIC [22]: 2 µg/mL (≈ 4.68 µM)
- MIC [23]: 4 µg/mL (≈ 9.36 µM)
- MIC [24]: 32 µg/mL (≈ 74.9 µM)
- MIC [25]: 64 µg/mL (≈ 150 µM)
- MIC [26]: 32 µg/mL (≈ 74.9 µM)
- MIC [27]: 4 µg/mL (≈ 9.36 µM)
- MIC [28]: > 256 µg/mL
- MIC [29]: 16 µg/mL (≈ 37.4 µM)
- MIC [30]: 2 µg/mL (≈ 4.68 µM)
- MIC [31]: 4 µg/mL (≈ 9.36 µM)
- MIC [32]: 4 µg/mL (≈ 9.36 µM)
- MIC [33]: > 256 µg/mL
- MIC [34]: 8 µg/mL (≈ 18.7 µM)
- MIC [35]: 2 µg/mL (≈ 4.68 µM)
- MIC [36]: > 256 µg/mL
- MIC [37]: 2 µg/mL (≈ 4.68 µM)
- MIC [38]: 256 µg/mL (≈ 599 µM)
- MIC [39]: 4 µg/mL (≈ 9.36 µM)
- MIC [40]: > 256 µg/mL
- MIC [41]: 4 µg/mL (≈ 9.36 µM)

Structure (SMILES): Cc1cc(NS(=O)(=O)c2ccc(N)cc2)no1 [SULFAMETHOXAZOLE]
- MIC [1]: > 256 µg/mL
- MIC [2]: > 256 µg/mL
- MIC [3]: > 256 µg/mL
- MIC [4]: > 256 µg/mL
- MIC [5]: > 256 µg/mL
- MIC [6]: > 256 µg/mL
- MIC [7]: > 256 µg/mL
- MIC [8]: > 256 µg/mL
- MIC [9]: > 256 µg/mL
- MIC [10]: > 256 µg/mL
- MIC [11]: > 256 µg/mL
- MIC [12]: > 256 µg/mL
- MIC [13]: > 256 µg/mL
- MIC [14]: > 256 µg/mL
- MIC [15]: 16 µg/mL (≈ 63.2 µM)
- MIC [16]: 64 µg/mL (≈ 253 µM)
- MIC [17]: > 256 µg/mL
- MIC [18]: > 256 µg/mL
- MIC [19]: > 256 µg/mL
- MIC [20]: > 256 µg/mL
- MIC [21]: > 256 µg/mL
- MIC [22]: > 256 µg/mL
- MIC [23]: > 256 µg/mL
- MIC [24]: 256 µg/mL (≈ 1010 µM)
- MIC [25]: > 256 µg/mL
- MIC [26]: > 256 µg/mL
- MIC [27]: > 256 µg/mL
- MIC [28]: 256 µg/mL (≈ 1010 µM)
- MIC [29]: > 256 µg/mL
- MIC [30]: > 256 µg/mL
- MIC [31]: 16 µg/mL (≈ 63.2 µM)
- MIC [32]: 256 µg/mL (≈ 1010 µM)
- MIC [33]: > 256 µg/mL
- MIC [34]: > 256 µg/mL
- MIC [35]: 16 µg/mL (≈ 63.2 µM)
- MIC [36]: > 256 µg/mL
- MIC [37]: 32 µg/mL (≈ 126 µM)
- MIC [38]: > 256 µg/mL
- MIC [39]: > 256 µg/mL
- MIC [40]: > 256 µg/mL
- MIC [41]: 16 µg/mL (≈ 63.2 µM)
